Measured values reported in ChEMBL document CHEMBL4689842, “EUbOPEN Chemogenomics Library wave 1” (2021).

Tested on: Fibroblast
Experiment: Multiplex assay against human fibroblast
Assay type: toxicity, cell-based
Outline: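 Values for tubulin, mitochondrial-mass and membrane-permeability phenotypes are per cents of cells with healthy nuclei. These cells were identified by CellPathfinder machine-learning gating of live cells that had been stained at seeding with Hoechst33342, BioTracker Green Microtubule Cytoskeleton Dye, MitoTracker Red and Annexin V Alexa Fluor 680 and imaged on a CQ1 microscope at 37°C and 5% CO2 after compound addition. The gating first set Hoechst high-intensity objects apart from normal cells, then split normal cells into healthy, pyknosed or fragmented nuclei, and pyknosed cells into mitotic or apoptotic.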

[1] = 12 h, 1 µM, compound concentration 1 uM, replicate 1
[2] = 12 h, 1 µM, compound concentration 1 uM, replicate 2
[3] = 12 h, 10 µM, compound concentration 10 uM, replicate 1
[4] = 12 h, 10 µM, compound concentration 10 uM, replicate 2
[5] = 24 h, 1 µM, compound concentration 1 uM, replicate 1
[6] = 24 h, 1 µM, compound concentration 1 uM, replicate 2
[7] = 24 h, 10 µM, compound concentration 10 uM, replicate 1
[8] = 24 h, 10 µM, compound concentration 10 uM, replicate 2
[9] = 48 h, 1 µM, compound concentration 1 uM, replicate 1
[10] = 48 h, 1 µM, compound concentration 1 uM, replicate 2
[11] = 48 h, 10 µM, compound concentration 10 uM, replicate 1
[12] = 48 h, 10 µM, compound concentration 10 uM, replicate 2

Cc1nc(N2CC[C@H](O)C2)ncc1-c1cc(C(F)(F)F)cc2[nH]ncc12
Population Apoptotic (%) [1]: 70%
Population Fragmented Nuclei (%) [1]: 32%
Population Healthy Nuclei (%) [1]: 49%
Population Hoechst High Intensity Objects (%) [1]: 12%
Population Membrane Permeable-Phenotype (%) [1]: 10%
Population Mitochondria Different-Phenotype (%) [1]: 6%
Population Mitotic Cells (%) [1]: 29%
Population Normal (%) [1]: 87%
Population Pyknosed Nuclei (%) [1]: 18%
Population Tubulin-Different-Phenotype (%) [1]: 7%
Total Cell Count [1]: 193
Population Apoptotic (%) [2]: 20%
Population Fragmented Nuclei (%) [2]: 42%
Population Healthy Nuclei (%) [2]: 33%
Population Hoechst High Intensity Objects (%) [2]: 40%
Population Membrane Permeable-Phenotype (%) [2]: 28%
Population Mitochondria Different-Phenotype (%) [2]: 28%
Population Mitotic Cells (%) [2]: 80%
Population Normal (%) [2]: 60%
Population Pyknosed Nuclei (%) [2]: 23%
Population Tubulin-Different-Phenotype (%) [2]: 50%
Total Cell Count [2]: 70
Population Apoptotic (%) [3]: 66%
Population Fragmented Nuclei (%) [3]: 24%
Population Healthy Nuclei (%) [3]: 61%
Population Hoechst High Intensity Objects (%) [3]: 15%
Population Membrane Permeable-Phenotype (%) [3]: 3%
Population Mitochondria Different-Phenotype (%) [3]: 7%
Population Mitotic Cells (%) [3]: 33%
Population Normal (%) [3]: 84%
Population Pyknosed Nuclei (%) [3]: 14%
Population Tubulin-Different-Phenotype (%) [3]: 4%
Total Cell Count [3]: 218
Population Apoptotic (%) [4]: 50%
Population Fragmented Nuclei (%) [4]: 68%
Population Healthy Nuclei (%) [4]: 21%
Population Hoechst High Intensity Objects (%) [4]: 22%
Population Membrane Permeable-Phenotype (%) [4]: 15%
Population Mitochondria Different-Phenotype (%) [4]: 15%
Population Mitotic Cells (%) [4]: 50%
Population Normal (%) [4]: 77%
Population Pyknosed Nuclei (%) [4]: 9%
Population Tubulin-Different-Phenotype (%) [4]: 15%
Total Cell Count [4]: 79
Population Apoptotic (%) [5]: 48%
Population Fragmented Nuclei (%) [5]: 29%
Population Healthy Nuclei (%) [5]: 47%
Population Hoechst High Intensity Objects (%) [5]: 12%
Population Membrane Permeable-Phenotype (%) [5]: 9%
Population Mitochondria Different-Phenotype (%) [5]: 9%
Population Mitotic Cells (%) [5]: 51%
Population Normal (%) [5]: 87%
Population Pyknosed Nuclei (%) [5]: 22%
Population Tubulin-Different-Phenotype (%) [5]: 12%
Total Cell Count [5]: 183
Population Apoptotic (%) [6]: 60%
Population Fragmented Nuclei (%) [6]: 45%
Population Healthy Nuclei (%) [6]: 30%
Population Hoechst High Intensity Objects (%) [6]: 35%
Population Membrane Permeable-Phenotype (%) [6]: 30%
Population Mitochondria Different-Phenotype (%) [6]: 7%
Population Mitotic Cells (%) [6]: 40%
Population Normal (%) [6]: 64%
Population Pyknosed Nuclei (%) [6]: 23%
Population Tubulin-Different-Phenotype (%) [6]: 23%
Total Cell Count [6]: 65
Population Apoptotic (%) [7]: 65%
Population Fragmented Nuclei (%) [7]: 22%
Population Healthy Nuclei (%) [7]: 63%
Population Hoechst High Intensity Objects (%) [7]: 15%
Population Membrane Permeable-Phenotype (%) [7]: 7%
Population Mitochondria Different-Phenotype (%) [7]: 3%
Population Mitotic Cells (%) [7]: 34%
Population Normal (%) [7]: 84%
Population Pyknosed Nuclei (%) [7]: 14%
Population Tubulin-Different-Phenotype (%) [7]: 3%
Total Cell Count [7]: 239
Population Apoptotic (%) [8]: 83%
Population Fragmented Nuclei (%) [8]: 67%
Population Healthy Nuclei (%) [8]: 22%
Population Hoechst High Intensity Objects (%) [8]: 24%
Population Membrane Permeable-Phenotype (%) [8]: 38%
Population Mitochondria Different-Phenotype (%) [8]: 30%
Population Mitotic Cells (%) [8]: 16%
Population Normal (%) [8]: 75%
Population Pyknosed Nuclei (%) [8]: 10%
Population Tubulin-Different-Phenotype (%) [8]: 46%
Total Cell Count [8]: 77

CC(C)Oc1ccccc1C(=O)Nc1ccccc1C(=O)Nc1cccc(S(=O)(=O)C(F)(F)F)c1
Population Apoptotic (%) [1]: 75%
Population Fragmented Nuclei (%) [1]: 23%
Population Healthy Nuclei (%) [1]: 49%
Population Hoechst High Intensity Objects (%) [1]: 14%
Population Membrane Permeable-Phenotype (%) [1]: 16%
Population Mitochondria Different-Phenotype (%) [1]: 22%
Population Mitotic Cells (%) [1]: 25%
Population Normal (%) [1]: 85%
Population Pyknosed Nuclei (%) [1]: 26%
Population Tubulin-Different-Phenotype (%) [1]: 62%
Total Cell Count [1]: 158
Population Apoptotic (%) [2]: 33%
Population Fragmented Nuclei (%) [2]: 20%
Population Healthy Nuclei (%) [2]: 74%
Population Hoechst High Intensity Objects (%) [2]: 5%
Population Membrane Permeable-Phenotype (%) [2]: 10%
Population Mitochondria Different-Phenotype (%) [2]: 45%
Population Mitotic Cells (%) [2]: 66%
Population Normal (%) [2]: 94%
Population Pyknosed Nuclei (%) [2]: 6%
Population Tubulin-Different-Phenotype (%) [2]: 37%
Total Cell Count [2]: 62
Population Apoptotic (%) [3]: 61%
Population Fragmented Nuclei (%) [3]: 39%
Population Healthy Nuclei (%) [3]: 34%
Population Hoechst High Intensity Objects (%) [3]: 11%
Population Membrane Permeable-Phenotype (%) [3]: 35%
Population Mitochondria Different-Phenotype (%) [3]: 47%
Population Mitotic Cells (%) [3]: 38%
Population Normal (%) [3]: 88%
Population Pyknosed Nuclei (%) [3]: 25%
Population Tubulin-Different-Phenotype (%) [3]: 23%
Total Cell Count [3]: 137
Population Apoptotic (%) [4]: 90%
Population Fragmented Nuclei (%) [4]: 17%
Population Healthy Nuclei (%) [4]: 71%
Population Hoechst High Intensity Objects (%) [4]: 4%
Population Membrane Permeable-Phenotype (%) [4]: 97%
Population Mitochondria Different-Phenotype (%) [4]: 92%
Population Mitotic Cells (%) [4]: 10%
Population Normal (%) [4]: 96%
Population Pyknosed Nuclei (%) [4]: 10%
Population Tubulin-Different-Phenotype (%) [4]: 100%
Total Cell Count [4]: 53
Population Apoptotic (%) [5]: 61%
Population Fragmented Nuclei (%) [5]: 25%
Population Healthy Nuclei (%) [5]: 51%
Population Hoechst High Intensity Objects (%) [5]: 11%
Population Membrane Permeable-Phenotype (%) [5]: 10%
Population Mitochondria Different-Phenotype (%) [5]: 22%
Population Mitotic Cells (%) [5]: 38%
Population Normal (%) [5]: 88%
Population Pyknosed Nuclei (%) [5]: 22%
Population Tubulin-Different-Phenotype (%) [5]: 65%
Total Cell Count [5]: 168
Population Apoptotic (%) [6]: 33%
Population Fragmented Nuclei (%) [6]: 21%
Population Healthy Nuclei (%) [6]: 66%
Population Hoechst High Intensity Objects (%) [6]: 7%
Population Membrane Permeable-Phenotype (%) [6]: 11%
Population Mitochondria Different-Phenotype (%) [6]: 58%
Population Mitotic Cells (%) [6]: 66%
Population Normal (%) [6]: 92%
Population Pyknosed Nuclei (%) [6]: 11%
Population Tubulin-Different-Phenotype (%) [6]: 35%
Total Cell Count [6]: 57
Population Apoptotic (%) [7]: 79%
Population Fragmented Nuclei (%) [7]: 40%
Population Healthy Nuclei (%) [7]: 37%
Population Hoechst High Intensity Objects (%) [7]: 12%
Population Membrane Permeable-Phenotype (%) [7]: 21%
Population Mitochondria Different-Phenotype (%) [7]: 71%
Population Mitotic Cells (%) [7]: 20%
Population Normal (%) [7]: 87%
Population Pyknosed Nuclei (%) [7]: 21%
Population Tubulin-Different-Phenotype (%) [7]: 23%
Total Cell Count [7]: 127
Population Apoptotic (%) [8]: 100%
Population Fragmented Nuclei (%) [8]: 17%
Population Healthy Nuclei (%) [8]: 56%
Population Hoechst High Intensity Objects (%) [8]: 11%
Population Membrane Permeable-Phenotype (%) [8]: 91%
Population Mitochondria Different-Phenotype (%) [8]: 94%
Population Mitotic Cells (%) [8]: 0%
Population Normal (%) [8]: 88%
Population Pyknosed Nuclei (%) [8]: 27%
Population Tubulin-Different-Phenotype (%) [8]: 98%
Total Cell Count [8]: 55
Population Apoptotic (%) [9]: 70%
Population Fragmented Nuclei (%) [9]: 30%
Population Healthy Nuclei (%) [9]: 57%
Population Hoechst High Intensity Objects (%) [9]: 14%
Population Membrane Permeable-Phenotype (%) [9]: 14%
Population Mitochondria Different-Phenotype (%) [9]: 13%
Population Mitotic Cells (%) [9]: 29%
Population Normal (%) [9]: 85%
Population Pyknosed Nuclei (%) [9]: 12%
Population Tubulin-Different-Phenotype (%) [9]: 49%
Total Cell Count [9]: 163
Population Apoptotic (%) [10]: 60%
Population Fragmented Nuclei (%) [10]: 29%
Population Healthy Nuclei (%) [10]: 67%
Population Hoechst High Intensity Objects (%) [10]: 7%
Population Membrane Permeable-Phenotype (%) [10]: 4%
Population Mitochondria Different-Phenotype (%) [10]: 1%
Population Mitotic Cells (%) [10]: 40%
Population Normal (%) [10]: 92%
Population Pyknosed Nuclei (%) [10]: 3%
Population Tubulin-Different-Phenotype (%) [10]: 55%
Total Cell Count [10]: 154
Population Apoptotic (%) [11]: 78%
Population Fragmented Nuclei (%) [11]: 69%
Population Healthy Nuclei (%) [11]: 24%
Population Hoechst High Intensity Objects (%) [11]: 10%
Population Membrane Permeable-Phenotype (%) [11]: 14%
Population Mitochondria Different-Phenotype (%) [11]: 46%
Population Mitotic Cells (%) [11]: 21%
Population Normal (%) [11]: 89%
Population Pyknosed Nuclei (%) [11]: 6%
Population Tubulin-Different-Phenotype (%) [11]: 48%
Total Cell Count [11]: 232
Population Apoptotic (%) [12]: 50%
Population Fragmented Nuclei (%) [12]: 66%
Population Healthy Nuclei (%) [12]: 29%
Population Hoechst High Intensity Objects (%) [12]: 9%
Population Membrane Permeable-Phenotype (%) [12]: 21%
Population Mitochondria Different-Phenotype (%) [12]: 65%
Population Mitotic Cells (%) [12]: 50%
Population Normal (%) [12]: 90%
Population Pyknosed Nuclei (%) [12]: 3%
Population Tubulin-Different-Phenotype (%) [12]: 55%
Total Cell Count [12]: 175
